Test results as given in ChEMBL document CHEMBL4270612, “Discovery of dual GyrB/ParE inhibitors active against Gram-negative bacteria” (Eur J Med Chem, 2018).
≈ marks a conversion by molar mass, not a printed value.

Tests used:
DNA gyrase subunit B = DNA gyrase subunit B (Escherichia coli, UniProt P0AES6); test: Inhibition of Escherichia coli GyrB (1 to 220 residues) expressed in Escherichia coli BL21(DE3)
[1] = target: DNA topoisomerase 4 subunit B (Escherichia coli K-12, UniProt P20083); test: Inhibition of Escherichia coli ParE
DNA topoisomerase 4 subunit B, sequence (P20083 whole entry): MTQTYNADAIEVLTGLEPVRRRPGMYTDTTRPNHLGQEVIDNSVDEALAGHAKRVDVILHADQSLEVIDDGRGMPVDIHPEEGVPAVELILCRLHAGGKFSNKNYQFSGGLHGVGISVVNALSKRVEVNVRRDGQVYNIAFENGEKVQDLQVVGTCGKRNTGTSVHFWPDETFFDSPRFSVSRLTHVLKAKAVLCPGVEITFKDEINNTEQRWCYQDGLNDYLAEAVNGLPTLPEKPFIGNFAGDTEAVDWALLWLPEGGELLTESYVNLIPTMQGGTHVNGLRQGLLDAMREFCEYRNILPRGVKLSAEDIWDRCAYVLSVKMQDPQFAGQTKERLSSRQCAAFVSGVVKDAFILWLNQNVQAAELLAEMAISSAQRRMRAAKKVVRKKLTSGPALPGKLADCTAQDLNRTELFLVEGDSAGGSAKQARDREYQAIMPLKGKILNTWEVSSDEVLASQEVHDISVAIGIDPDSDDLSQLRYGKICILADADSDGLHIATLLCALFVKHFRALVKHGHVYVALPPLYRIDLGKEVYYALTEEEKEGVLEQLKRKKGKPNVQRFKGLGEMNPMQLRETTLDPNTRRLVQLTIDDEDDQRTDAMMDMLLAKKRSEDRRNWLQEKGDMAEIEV

Pseudomonas aeruginosa [2] = test: Antibacterial activity against Pseudomonas aeruginosa PAO1 after 24 hrs by broth microdilution method; type: functional; settings: PAO1, 24 h
Procedure, shortened: (§1)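 Broth microdilution per CLSI. Bacterial suspension adjusted to 1×10^6 CFU/mL in cation-adjusted Mueller–Hinton broth and mixed 1:1 with 2-fold serial compound dilutions. Final DMSO 2.5% v/v. Plates incubated at 35 °C with shaking at 140 rpm for 24 h.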

Pseudomonas aeruginosa [3] = test: Antibacterial activity against Pseudomonas aeruginosa harboring MexABCDXY deletion mutant after 24 hrs by broth microdilution method; type: functional
Procedure, shortened: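 Broth microdilution per CLSI. Bacterial suspensions adjusted to 1×10^6 CFU/mL in cation-adjusted Mueller–Hinton broth, mixed 1:1 with 2-fold serial compound dilutions (final DMSO 2.5% v/v). Incubation 35 °C, 140 rpm, 24 h.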

Escherichia coli [4] = test: Antibacterial activity against Escherichia coli after 24 hrs by broth microdilution method; type: functional; procedure, shortened: as §1
Escherichia coli [5] = test: Antibacterial activity against tolC deficient Escherichia coli after 24 hrs by broth microdilution method; type: functional
Procedure, shortened: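 Broth microdilution per CLSI guidelines. Inoculum adjusted to 1×10^6 CFU/mL in cation-adjusted Mueller–Hinton broth, added 1:1 to 2-fold serial compound dilutions; final DMSO 2.5% v/v. Plates incubated 35 °C, 140 rpm, 24 h.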

[6] = Dissociation constant, pKa of compound by pH metric method; type: physicochemical
Procedure, shortened: (§2)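 Potentiometric (pH-metric) titration on an automated titrator, Gold Standard pH metric assay, run in triplicate.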

[7] = Growth inhibition of human A549 cells; type: cell-based
[8] = Dissociation constant, acidic pKa of compound by pH metric method; type: physicochemical; procedure, shortened: as §2
[9] = Dissociation constant, basic pKa of compound by pH metric method; type: physicochemical; procedure, shortened: as §2

Row | SMILES | IC50 (DNA gyrase subunit B) [µM] | IC50 [1] [µM] | MIC (Pseudomonas aeruginosa [2]) [mg/L] | MIC (Pseudomonas aeruginosa [3]) [mg/L] | MIC (Escherichia coli [4]) [mg/L] | MIC (Escherichia coli [5]) [mg/L] | pKa [6] | GI50 [7] [µM] | pKa [8] | pKa [9]
1 | CCNC(=O)Nc1cc(-c2nc(C(F)(F)F)cs2)c(-c2cc3ncccc3nc2N2C3CC2CN(C)C3)cn1 | 0.005 | 0.2 | > 60 | 1.1 (≈ 1.98 µM) | 17.2 (≈ 31 µM) | 2.21 (≈ 3.98 µM) | 7.6 | > 50 |  | 
2 | CCNC(=O)Nc1cc(-c2nc(C(F)(F)F)cs2)c(-c2cc3ncccc3nc2N2CCC(N)CC2)cn1 | 0.006 | 0.049 | 67.8 (≈ 125 µM) | 0.54 (≈ 0.995 µM) | 16.8 (≈ 31 µM) | 0.54 (≈ 0.995 µM) | 9.3 | > 50 |  | 
3 | CCNC(=O)Nc1cc(-c2nc(C(F)(F)F)cs2)c(-c2cc(-c3n[nH]c(=O)o3)cnc2N2[C@@H]3CC[C@H]2C[C@@H](N)C3)cn1 | 0.004 | 0.012 | > 50 | 0.6 (≈ 0.997 µM) | > 50 | 4.8 (≈ 7.98 µM) |  |  | 6.8 | 9.5
4 | CCNC(=O)Nc1cc(-c2nc(C(F)(F)F)cs2)c(-c2cnc3cccnc3c2)cn1 | 0.004 | 2.01 | > 25 | > 25 | > 25 | 0.44 (≈ 0.99 µM) |  |  |  | 
5 | CCNC(=O)Nc1cc(-c2nc(C(F)(F)F)cs2)c(-c2cc3ncccc3nc2N2[C@@H]3CC[C@H]2C[C@@H](N)C3)cn1 | 0.003 | 0.024 | 35.5 (≈ 62.5 µM) | 0.56 (≈ 0.985 µM) | 4.54 (≈ 7.98 µM) | 0.56 (≈ 0.985 µM) | 9.2 | > 40 |  | 
6 | CCNC(=O)Nc1cc(-c2nc(C(F)(F)F)cs2)c(-c2cc3ncccc3nc2N2CC3CCC2CN3)cn1 (configuration not stated) | 0.008 | 0.021 | > 60 | 0.55 (≈ 0.992 µM) | 8.87 (≈ 16 µM) | 1.1 (≈ 1.98 µM) | 9.2 |  |  | 
7 | CCNC(=O)Nc1cc(-c2nc(C(F)(F)F)cs2)c(-c2cc(-c3n[nH]c(=O)o3)cnc2N2CCC(N)CC2)cn1 | 0.002 | 0.023 | > 50 | 1.15 (≈ 2 µM) | > 50 | 9.2 (≈ 16 µM) |  |  | 6.8 | 9.5
8 | CCNC(=O)Nc1cc(-c2nc(C(F)(F)F)cs2)c(-c2cc(C(=O)O)ccc2N2C3CCC2CN(C)C3)cn1 | 0.009 | 0.01 | 9 (≈ 16.1 µM) | 4.46 (≈ 7.96 µM) | 9 (≈ 16.1 µM) | 1.12 (≈ 2 µM) |  | > 25 | 4.4 | 8.2
